Activity calls are given as the source filed them. No cut-off for these calls is given here.
Assays:
[1] = target: T1, Muscarinic acetylcholine receptor (Mus musculus) (UniProt Q920H4+Q9ERZ4+P12657+P32211+Q9ERZ3); conditions: BALB/c, 10^-10M
[2] = target: T1, Muscarinic acetylcholine receptor (Mus musculus); assay: Activity at muscarinic receptor in BALB/c mouse MSC assessed as increase in cell viability at 10^-10M incubated for 24 hrs by Cell-titer 96 aqueous one solution reagent based assay
Procedure, shortened: (§1)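 Bone-marrow MSCs from mouse, cultured for 2 weeks, then seeded at 5,000 cells/well in DMEM with 10% heat-inactivated FCS. Exposed to compound at 10–4 to 10–10 M for 24 h, with vehicle (DMSO) and untreated controls. Viability read by MTS reagent (2 h, 5% CO2) as absorbance at 490 nm. Mean ± SEM of four independent experiments.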

[3] = target: T1, Muscarinic acetylcholine receptor (Mus musculus); assay: Activity at muscarinic receptor in BALB/c mouse MSC assessed as reduction in cell viability at 10^-4M incubated for 24 hrs by Cell-titer 96 aqueous one solution reagent based assay
Procedure, shortened: as §1

[4] = target: T1, Muscarinic acetylcholine receptor (Mus musculus); assay: Antagonist activity at muscarinic receptor in BALB/c mouse MSC assessed as inhibition of carbachol-induced increase in cell viability at 10^-4 to 10^-10M incubated for 24 hrs by Cell-titer 96 aqueous one solution reagent based assay
Procedure, shortened: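 Mouse bone-marrow MSCs kept as adherent cultures, with medium changes, for 2 weeks, then plated at 5,000 cells/well in DMEM with 10% HIFCS. Antagonist (10–4 to 10–10 M) given for 1 h, medium replaced, then carbachol 10–10 M for 24 h. Viability read by MTS, 2 h incubation, absorbance 490 nm. Controls were vehicle (DMSO) and untreated cells. Four independent experiments, mean ± SEM.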

[5] = target: T2, Muscarinic acetylcholine receptor M5 (Homo sapiens, UniProt P08912); assay: Displacement of [3H]NMS from human recombinant muscarinic receptor M5 expressed in CHO-K1 cell membranes incubated for 2 hrs by scintillation counting method
T2 sequence (P08912 whole entry): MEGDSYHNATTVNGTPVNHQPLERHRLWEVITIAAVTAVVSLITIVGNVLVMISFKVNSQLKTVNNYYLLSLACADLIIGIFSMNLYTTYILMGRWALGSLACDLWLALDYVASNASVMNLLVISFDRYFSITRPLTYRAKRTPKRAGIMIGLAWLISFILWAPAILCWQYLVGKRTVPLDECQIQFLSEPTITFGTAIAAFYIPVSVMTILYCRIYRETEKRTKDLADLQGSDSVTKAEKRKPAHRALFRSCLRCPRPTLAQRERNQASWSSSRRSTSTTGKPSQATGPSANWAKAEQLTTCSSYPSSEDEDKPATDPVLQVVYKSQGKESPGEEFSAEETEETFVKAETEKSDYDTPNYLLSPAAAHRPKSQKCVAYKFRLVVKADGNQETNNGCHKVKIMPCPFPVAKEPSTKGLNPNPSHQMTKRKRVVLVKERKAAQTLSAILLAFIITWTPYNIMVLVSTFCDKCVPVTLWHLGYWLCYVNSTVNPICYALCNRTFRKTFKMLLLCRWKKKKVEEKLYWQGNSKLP
Procedure, shortened: (§2)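 CHO-K1 membranes stably expressing hM4 or hM5, at about 25–70 μg/mL protein, in 25 mM sodium phosphate with 5 mM MgCl2, pH 7.4. Competition with 0.2 nM [3H]NMS for 2 h at r.t.; nonspecific binding defined with 10 μM atropine. Filtration, then scintillation counting. IC50 from four-parameter logistic fit, converted to Ki. Mean ± S.E.M. of ≥3 experiments, each in duplicate.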

[6] = target: T3, Muscarinic acetylcholine receptor M4 (Homo sapiens, UniProt P08173); assay: Displacement of [3H]NMS from human recombinant muscarinic receptor M4 expressed in CHO-K1 cell membranes incubated for 2 hrs by scintillation counting method
T3 sequence (P08173 whole entry): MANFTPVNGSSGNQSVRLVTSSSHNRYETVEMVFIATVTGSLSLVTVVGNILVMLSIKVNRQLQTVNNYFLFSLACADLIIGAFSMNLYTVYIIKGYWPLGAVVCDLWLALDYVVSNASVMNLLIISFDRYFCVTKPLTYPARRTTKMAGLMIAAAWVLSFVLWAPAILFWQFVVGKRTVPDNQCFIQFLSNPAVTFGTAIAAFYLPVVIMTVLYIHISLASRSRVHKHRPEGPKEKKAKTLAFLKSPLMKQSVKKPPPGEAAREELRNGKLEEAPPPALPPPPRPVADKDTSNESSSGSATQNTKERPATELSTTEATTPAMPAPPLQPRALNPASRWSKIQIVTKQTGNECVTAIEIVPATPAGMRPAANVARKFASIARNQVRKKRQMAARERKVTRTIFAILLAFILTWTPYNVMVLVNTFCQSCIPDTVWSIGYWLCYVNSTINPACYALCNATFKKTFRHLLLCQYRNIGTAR
Procedure, shortened: as §2

[7] = target: T4, Muscarinic acetylcholine receptor M2 (Homo sapiens, UniProt P08172); assay: Displacement of [3H]NMS from human recombinant muscarinic receptor M2 expressed in CHO-K1 cell membranes incubated for 2 hrs by scintillation counting method
T4 sequence (P08172 whole entry): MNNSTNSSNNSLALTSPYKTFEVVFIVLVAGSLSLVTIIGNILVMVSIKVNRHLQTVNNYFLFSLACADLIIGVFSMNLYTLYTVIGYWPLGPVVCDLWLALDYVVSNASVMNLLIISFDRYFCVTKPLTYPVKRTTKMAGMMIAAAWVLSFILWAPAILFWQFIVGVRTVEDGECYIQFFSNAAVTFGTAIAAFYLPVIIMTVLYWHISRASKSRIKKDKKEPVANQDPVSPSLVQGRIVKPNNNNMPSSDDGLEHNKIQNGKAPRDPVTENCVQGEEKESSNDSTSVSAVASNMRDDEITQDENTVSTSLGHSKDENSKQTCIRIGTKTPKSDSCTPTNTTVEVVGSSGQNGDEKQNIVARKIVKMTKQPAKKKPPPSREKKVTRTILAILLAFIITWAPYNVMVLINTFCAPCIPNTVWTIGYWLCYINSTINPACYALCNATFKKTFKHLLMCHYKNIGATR
Procedure, shortened: (§3)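 Membranes from CHO-K1 cells stably expressing each human subtype, homogenised in 25 mM sodium phosphate, 5 mM MgCl2, pH 7.4. About 25–70 μg/mL protein incubated with 0.2 nM [3H]NMS and test compound for 2 h at r.t. Nonspecific binding defined with 10 μM atropine. Filtration, then counting. Four-parameter logistic fit gave IC50, converted to Ki. Mean ± S.E.M. of ≥3 experiments in duplicate.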

[8] = target: Muscarinic acetylcholine receptor M3 (Homo sapiens, UniProt P20309); assay: Displacement of [3H]NMS from human recombinant muscarinic receptor M3 expressed in CHO-K1 cell membranes incubated for 2 hrs by scintillation counting method
Chain of Muscarinic acetylcholine receptor M3 (P20309 whole entry): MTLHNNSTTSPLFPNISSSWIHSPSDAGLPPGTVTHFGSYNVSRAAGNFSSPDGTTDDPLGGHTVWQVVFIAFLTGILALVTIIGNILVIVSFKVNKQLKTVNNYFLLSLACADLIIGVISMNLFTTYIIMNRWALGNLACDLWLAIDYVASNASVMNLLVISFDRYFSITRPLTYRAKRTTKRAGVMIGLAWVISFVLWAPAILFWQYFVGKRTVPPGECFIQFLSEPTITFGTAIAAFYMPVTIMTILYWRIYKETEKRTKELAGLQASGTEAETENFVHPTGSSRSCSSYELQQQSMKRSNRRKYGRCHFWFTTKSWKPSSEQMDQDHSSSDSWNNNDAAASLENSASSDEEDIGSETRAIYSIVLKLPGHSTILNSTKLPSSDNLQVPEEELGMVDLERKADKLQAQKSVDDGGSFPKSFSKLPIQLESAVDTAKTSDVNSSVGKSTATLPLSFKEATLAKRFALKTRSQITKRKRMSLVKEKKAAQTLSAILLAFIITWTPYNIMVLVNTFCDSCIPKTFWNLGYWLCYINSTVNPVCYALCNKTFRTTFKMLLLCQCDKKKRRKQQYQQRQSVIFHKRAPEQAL
Procedure, shortened: as §3

[9] = target: T5, Muscarinic acetylcholine receptor M1 (Homo sapiens, UniProt P11229); assay: Displacement of [3H]NMS from human recombinant muscarinic receptor M1 expressed in CHO-K1 cell membranes incubated for 2 hrs by scintillation counting method
T5 sequence (P11229 whole entry): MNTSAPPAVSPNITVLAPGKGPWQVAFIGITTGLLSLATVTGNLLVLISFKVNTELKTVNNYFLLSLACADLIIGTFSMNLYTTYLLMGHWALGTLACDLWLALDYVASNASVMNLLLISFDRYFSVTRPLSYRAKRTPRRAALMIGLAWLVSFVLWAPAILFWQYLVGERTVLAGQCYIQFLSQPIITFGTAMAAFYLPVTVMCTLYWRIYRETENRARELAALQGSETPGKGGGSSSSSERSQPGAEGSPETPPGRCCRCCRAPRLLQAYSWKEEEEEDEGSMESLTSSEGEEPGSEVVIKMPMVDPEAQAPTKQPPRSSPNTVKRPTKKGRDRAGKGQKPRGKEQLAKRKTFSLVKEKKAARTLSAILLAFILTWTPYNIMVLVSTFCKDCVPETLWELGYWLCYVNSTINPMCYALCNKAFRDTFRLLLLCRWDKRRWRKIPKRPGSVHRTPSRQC
Procedure, shortened: as §3

SMILES | inhibition [1] | Activity [2] | Activity [3] | inhibition [4] | Ki [5] [nM] | Ki [6] [nM] | Ki [7] [nM] | Ki [8] [nM] | Ki [9] [nM]
CN1[C@@H]2CC[C@H]1C[C@@H](OC(=O)C(CO)c1ccccc1)C2 (stereo partly specified) | Active | Active | Active | – | – | – | – | – | –
C[N+](C)(C)C[C@@H]1COC[C@](c2ccccc2)(C2CCCCC2)O1 (relative stereo) | – | Active | Active | Active | – | – | – | – | –
O=C(O[C@H]1C[C@H]2CC[C@@H](C1)[N+]21CCCC1)C(O)(c1ccccc1)c1ccccc1 [TROSPIUM CHLORIDE] | – | – | – | – | 6.03 | 1.45 | 1.15 | 1.02 | 3.47
